Test [1] has as its system Escherichia coli. The test can be described thus: Antibacterial activity against tolC/rfaC-deficient Escherichia coli. It is filed as functional.
Test [2] in a line: Inhibition of Escherichia coli NAD-dependent DNA ligase.
A further test concerns the target DNA ligase (Staphylococcus aureus, UniProt Q9AIU7). The test can be described thus: Inhibition of Staphylococcus aureus NAD-dependent DNA ligase.
The target of test [3] is DNA ligase 1 (Homo sapiens) (UniProt P18858). The test can be described thus: Inhibition of human DNA Ligase 1 at 25 uM.
Test [4] addresses T1, Dihydrofolate reductase (Homo sapiens) (UniProt P00374).
T1 sequence (whole entry): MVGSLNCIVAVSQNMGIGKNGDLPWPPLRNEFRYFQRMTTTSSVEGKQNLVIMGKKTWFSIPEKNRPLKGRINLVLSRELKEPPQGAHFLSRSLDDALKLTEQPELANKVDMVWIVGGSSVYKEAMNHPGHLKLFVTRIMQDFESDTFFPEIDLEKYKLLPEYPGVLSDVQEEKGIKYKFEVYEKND
The test can be described thus: Inhibition of human DHFR at 25 uM.

The subject of test [5] is Escherichia coli. The test can be described thus: Antibacterial activity against tolC/rfaC-deficient Escherichia coli harboring ligA251 mutant. It is filed as functional. In a few lines: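 MIC read-out. The E. coli strain carries only the ligA251 allele (L15F exchange), which gives more than 20-fold reduced ligation activity and sensitizes it to LigA inhibitors.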
Test [6] is described as follows: Inhibition of Streptococcus pneumoniae NAD-dependent DNA ligase assessed as equilibrium dissociation constant.
The next test deals with Haemophilus influenzae. Put plainly: Antibacterial activity against wild type Haemophilus influenzae A921 by CLSI dilution method. It is filed as functional.
The subject of another test is Staphylococcus aureus. The test can be described thus: Antibacterial activity against wild type Staphylococcus aureus ATCC 29213 by CLSI dilution method. Type of test: functional.
Test [7] deals with DNA ligase 1 (Homo sapiens) (UniProt P18858). The test can be described thus: Inhibition of human DNA Ligase 1.
The target of test [8] is T1, Dihydrofolate reductase (Homo sapiens). The test can be described thus: Inhibition of human DHFR.
The next test has as its system Streptococcus pneumoniae. The test can be described thus: Antibacterial activity against wild type Streptococcus pneumoniae A-216 by CLSI dilution method. Type of test: functional.

Values after ≈ are worked out from the molar mass of the structure shown. Active and inactive are the calls of the source. The rule behind the calls is not given here.

`COc1nc2nc(N)nc(N)c2nc1C`: the MIC in the test on Escherichia coli [1] was greater than 16 µg/mL; against Escherichia coli [5], 2 µg/mL (≈ 9.7 µM). The IC50 in test [2] is 25000 nM; against DNA ligase, 2500 nM. The inhibition result in test [3] and in test [4] was “inactive” each time.

As for `C=Cc1cc2cc(C(N)=O)c(N)nc2nc1C(F)(F)F`, in test [6], the Kd stood at 89 nM. For the same molecule, the MIC was 1 µg/mL (≈ 3.54 µM) in the test with Haemophilus influenzae; 2 µg/mL (≈ 7.09 µM) in the test on Staphylococcus aureus; 8 µg/mL (≈ 28.3 µM) with Escherichia coli [1]; 0.125 µg/mL (≈ 0.443 µM) in the test with Escherichia coli [5]; greater than 16 µg/mL in the test with Streptococcus pneumoniae. The IC50 in [2] was 400 nM. For the same molecule, the inhibition result in test [7] and in test [8] was “inactive” throughout.

Regarding `NC(=O)c1cc2c(-c3ccccc3)cc(C(F)(F)F)nc2nc1N`, the Kd in test [6] was 237 nM. Moreover, the MIC is 8 µg/mL (≈ 24.1 µM) against Haemophilus influenzae; greater than 16 µg/mL in the test on Staphylococcus aureus; 32 µg/mL (≈ 96.3 µM) against Escherichia coli [1]; 0.5 µg/mL (≈ 1.5 µM) against Escherichia coli [5]; greater than 16 µg/mL against Streptococcus pneumoniae. Moreover, 2500 nM corresponded to half-maximal inhibition in test [2] (IC50). The inhibition result in [7] and in test [8] was “inactive” throughout.

For `Cc1c(Cc2ccncc2)c(Cl)nc2nc(N)c(C(N)=O)cc12`, the Kd in test [6] turned out to be 118 nM. Further, the MIC against Haemophilus influenzae was 2 µg/mL (≈ 6.1 µM); against Staphylococcus aureus it was greater than 16 µg/mL; in the test on Escherichia coli [1], greater than 16 µg/mL; with Escherichia coli [5], 0.25 µg/mL (≈ 0.763 µM); against Streptococcus pneumoniae it was 8 µg/mL (≈ 24.4 µM). In test [2], this molecule registered an IC50 of 1000 nM. Further, the inhibition entry in test [7] and in test [8] was “inactive” throughout.

On to `CCc1cc2cc(C(N)=O)c(N)nc2nc1C(F)(F)F`, for which the Kd in [6] was found to be 75 nM. Besides, the MIC in the test on Haemophilus influenzae is 2 µg/mL (≈ 7.04 µM); in the test on Staphylococcus aureus, 4 µg/mL (≈ 14.1 µM); in the test with Escherichia coli [1], 8 µg/mL (≈ 28.1 µM); in the test with Escherichia coli [5], 0.25 µg/mL (≈ 0.88 µM); against Streptococcus pneumoniae it was greater than 16 µg/mL. Also, the IC50 in [2] was 600 nM. Besides, the inhibition entry in [7] and in [8] was “inactive” throughout.

For `Cc1cc(C(F)(F)F)nc2nc(N)c(C(N)=O)cc12`, the dissociation constant (Kd) in [6] was 48 nM. The MIC against Haemophilus influenzae is 0.5 µg/mL (≈ 1.85 µM); against Staphylococcus aureus, 8 µg/mL (≈ 29.6 µM); with Escherichia coli [1] it was 4 µg/mL (≈ 14.8 µM); against Escherichia coli [5], 0.25 µg/mL (≈ 0.925 µM); against Streptococcus pneumoniae it was greater than 16 µg/mL. The half-inhibitory concentration (IC50) in test [2] was determined as 500 nM. The inhibition result in test [7] and in [8] was “inactive” throughout.

For orientation: IC50 means the concentration at which inhibition is half-maximal. A higher IC50 goes with lower potency. What is called Kd is the constant that tells how readily two partners part at equilibrium.

Values taken from ChEMBL document CHEMBL2163244, “Structure-guided design, synthesis and biological evaluation of novel DNA ligase inhibitors with in vitro and in vivo anti-staphylococcal activity” (Bioorg Med Chem Lett, 2012).
